The text below walks through data of article PMC4654616 (ACS chemical biology, 2015).

Read-outs that look alike come from different tables or passages of the source. Bounds are passed on as bounds.

Series [1] concerns the target uPAR•uPA binding on HEK-293-uPAR cells (Homo sapiens, UniProt Q03405). Description: FACS analysis of FITC-conjugated uPA binding to HEK-293-uPAR cells. The following applies: read-out: inhibition of uPA-FITC binding to uPAR (FACS). It is filed as cell-based.
In series [2] the test system is MDA-MB-231 cells. Description: Boyden Matrigel invasion chamber assay. The format is cell-based. The following applies: Homo sapiens, MDA-MB-231, 16 h, read-out: IC50 for MDA-MB-231 cell invasion. The procedure, abridged:
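MDA-MB-231 cells were serum-starved 4 h. Matrigel inserts had fibronectin (30 ng µl⁻¹) coated on the underside overnight at 4 °C and were equilibrated 2 h in serum-free medium. The upper chamber received 5 × 10⁴ cells in 0.1% FBS medium with test compound or 1% DMSO. The lower chamber held 10% FBS medium with the same compound. After 16 h at 37 °C, invaded cells were methanol-fixed, hematoxylin-stained and counted in ten 200× fields; n = 3.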

Series [3] deals with T1, uPAR•uPAATF interaction (Homo sapiens, UniProt Q03405). The format is binding.
The target in series [4] is VTN•uPAR•uPAATF interaction (Homo sapiens, UniProt Q03405). Description: Microtiter-based ELISA for uPAR•VTN. The format is binding. The procedure, abridged: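 Full-length VTN (5 µg·mL⁻¹, carbonate buffer pH 9.6) was coated 12 h at 4 °C, then blocked 1 h at room temperature. Wells received 120 nM uPAR•uPA_ATF complex in PBS with 0.01% Triton X-100 plus test compound for 60 min. Compound was screened at 50 µM or titrated 100 to 0.4 µM, with 1% DMSO final. Bound uPAR was detected by biotinylated anti-uPAR antibody (1 h), streptavidin-HRP (20 min) and TMB/H₂O₂ with H₂SO₄ stop; n = 2.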
For orientation: ELISA stands for enzyme-linked immunosorbent assay.

Series [5] deals with T2, uPAR (Homo sapiens, UniProt Q03405). Description: Isothermal titration calorimetry of 7 against purified uPAR. It is filed as binding. Background: In ITC the heat of successive injections is recorded.
A short description of the next series: MTT cell viability assay. It is filed as cell-based, human. The following applies: human, MDA-MB-231 cells. The procedure, abridged:
(§1)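 MDA-MB-231 cells were grown in DMEM with 10% FBS and 1% penicillin/streptomycin at 37 °C, 5% CO₂. Cells (10⁴/well) were plated overnight, then treated 3 days with test compound or DMSO control. MTT (20 µl of 5 mg/ml) was added for 2 h at 37 °C. Viable cells were quantified by absorbance at 570 nm with 630 nm reference.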
On the technique in general: Tetrazolium dyes change colour on reduction, which living cells bring about.

Series [6] relates to MDA-MB-231 cells. Description: MTT cell viability assay. It is filed as cell-based, human. To be noted: MDA-MB-231, 100 µM. In a few lines:
as §1

For series [7], the system named is Rac1 activation in MDA-MB-231 cells. Description: Rac1 pull-down assay. It is filed as cell-based, human.
The subject of series [8] is FAK phosphorylation in MDA-MB-231 cells. Description: Western blot for phospho-FAK. It is filed as cell-based, human. The procedure, abridged: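 MDA-MB-231 lysates were made in RIPA buffer with protease and phosphatase inhibitors. Thirty micrograms of protein were resolved on 10% SDS-PAGE and transferred to nitrocellulose. Blots were probed overnight at 4 °C for total FAK, phospho-FAK (Y397) or actin. Dye-conjugated anti-mouse or anti-rabbit secondaries were detected by infrared fluorescence imaging.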

In series [9] the target is T2, uPAR. Description: Saturation transfer difference. The format is binding. To be noted: 438 µM 7, uPAR 50 fold less.
In series [10] the target is T1, uPAR•uPAATF interaction. Description: Microtiter-based ELISA for uPAR•uPAATF. It is filed as binding. In a few lines:
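Wells were coated with uPA_ATF (2 µg·mL⁻¹ in PBS, 2 h, 4 °C) and blocked 1 h at room temperature. Purified uPAR lacking the GPI anchor (75 nM, PBS with 0.025% Triton X-100) was added with test compound for 30 min. Compound was screened at 50 µM or titrated 100 to 0.4 µM, with 1% DMSO final. After washing, bound uPAR was detected by biotinylated anti-uPAR antibody (1 h), streptavidin-HRP (20 min) and TMB/H₂O₂ with H₂SO₄ stop; n = 2.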

For series [11], the target named is T2, uPAR. Description: Fluorescence polarization, displacement of AE147-FAM peptide from uPAR. It is filed as binding. The procedure, abridged: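 Test compound was serially diluted in DMSO, then in PBS with 0.01% Triton X-100 (final 100 µM to 0.046 µM). It was preincubated at least 15 min with uPAR before AE147-FAM peptide was added. Final levels were 320 nM uPAR, 100 nM peptide and 2% DMSO. Polarization was read at ex 485/em 530 nm in duplicate. Peptide-only and uPAR + peptide controls were run in quadruplicate.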

T2 sequence (Q03405 23-305 limits assumed): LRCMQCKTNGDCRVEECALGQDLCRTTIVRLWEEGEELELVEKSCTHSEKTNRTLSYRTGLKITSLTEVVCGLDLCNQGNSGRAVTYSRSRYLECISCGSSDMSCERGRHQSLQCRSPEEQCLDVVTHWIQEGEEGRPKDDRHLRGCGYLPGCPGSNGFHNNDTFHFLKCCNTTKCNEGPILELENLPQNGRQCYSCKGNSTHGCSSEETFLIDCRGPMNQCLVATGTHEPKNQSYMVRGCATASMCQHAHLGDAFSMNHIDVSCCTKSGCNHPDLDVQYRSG
T1 sequence (Q03405 23-305 limits assumed): as above
Chain of VTN•uPAR•uPAATF interaction (Q03405 23-305 limits assumed): as above
Chain of uPAR•uPA binding on HEK-293-uPAR cells (Q03405 23-305 limits assumed): as above

As a reminder, the inhibition is the drop in the measured response relative to a control, in per cent. Broadly, the IC50 is the point on the concentration scale where inhibition reaches its midpoint. The term Kd denotes the free concentration of one partner at which half of the binding sites on the other are occupied at equilibrium, for simple one-to-one binding. Higher therefore signals weaker binding. As a reminder, the viability is a read-out of living cells in per cent, often relative to untreated cells. Lower therefore signals a greater loss of cells. As for `Cc1ccc(N2C(=O)C(O)=C(C(=O)c3ccc(Cl)cc3)C2c2cccc(F)c2)cc1Br` (stereo not drawn) [Compound 7, 1-(3-bromo-4-methylphenyl)-4-(4-chlorobenzoyl)-5-(3-fluorophenyl)-3-hydroxy-1H-pyrrol-2(5H)-one], the inhibition at 100 µM in series [1] was about 40%. Moreover, the IC50 with MDA-MB-231 cells [2] was 35 µM; against uPAR•uPAATF interaction [3], 12.9 µM; in series [4], 32.8 µM; at uPAR•uPAATF interaction [10] (IC50 for inhibition of uPAR•uPAATF interaction (ELISA), 75 nM uPAR, immobilized uPAATF), 18 µM. This compound gave a Kd on uPAR [5] of 17.2 µM. Also, the “enthalpy (ΔH) (ITC)” value at uPAR [5] (25 °C) was -6.4 kcal/mol. Also, the “entropy (ΔS) (ITC)” value on uPAR [5] (25 °C) stood at 0.01 kcal/mol. For the same compound, the viability at 3 days, 100 µM in “MTT cell viability assay” was over 80%. For the same compound, the cytotoxicity result with MDA-MB-231 cells [6] is given as “not cytotoxic”. The Rac1 activation result in [7] was “inhibited Rac1 activation in a concentration-dependent manner”. Also, the “FAK phosphorylation at Y397” value in series [8] is reported as “significantly inhibited”. Besides, at uPAR [9], the “direct binding to uPAR (STD-NMR and ITC)” value is on record as “binds directly to uPAR”.

What is called Ki is the dissociation constant of the complex between target and ligand, obtained from inhibition or displacement. Read a low Ki as tighter binding. Compound `CCCCCCOc1cccc(N2C(=O)C(O)=C(C(=O)c3ccccc3)C2c2ccc(CC)cc2)c1` (stereo not drawn) [Compound 1, 4-benzoyl-5-(4-ethylphenyl)-1-(3-(hexyloxy)phenyl)-3-hydroxy-1H-pyrrol-2(5H)-one] displayed a Ki on uPAR [11] of 4.2 µM. The compound also registered an IC50 at uPAR•uPAATF interaction [10] of 58 µM.
